Laboratory results: ChEMBL document CHEMBL1124233, “Clofazimine analogues active against a clofazimine-resistant organism” (J Med Chem, 1988)

Tests used:
Assay type in all cases: functional, organism-based
[1] = tested on: Mycolicibacterium smegmatis; assay: Concentration for complete inhibition of growth against rifampicin resistant Mycobacterium smegmatis 607 strain in vitro; Precipitation
In short: (§1)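 M. smegmatis ATCC607-derived strains (one of three used, including a dapsone-sensitive one) were grown in modified Kirchner's medium with 0.5% Tween 80, inoculated with 10^5 viable cells. Drugs were added in DMSO (2% final). Roller tubes were incubated at 37 °C for 72 h. Growth was read as spectrophotometric transmission.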

[2] = tested on: Mycolicibacterium smegmatis; assay: Concentration for 100% inhibition of growth of dapsone sensitive Mycobacterium smegmatis 607 strain in vitro; in short: as §1
[3] = tested on: Mycolicibacterium smegmatis; assay: Concentration for complete inhibition of growth against clofazimine resistant Mycobacterium smegmatis 607 strain in vitro; Precipitation
In short: (§2)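 Strain: 20× step-up clofazimine-resistant mutant of M. smegmatis ATCC607. 10^5 viable cells inoculated into modified Kirchner's medium with 0.5% Tween 80. Drugs were added in DMSO (2% final in all tubes). Roller tubes were incubated at 37 °C for 72 h. Growth was read as optical transmission in a spectrophotometer.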

[4] = tested on: Mycolicibacterium smegmatis; assay: 100% inhibition of growth of rifampicin resistant Mycobacterium smegmatis 607 strain in vitro; in short: as §1
[5] = tested on: Mycolicibacterium smegmatis; assay: 100% inhibition of growth of clofazimine resistant Mycobacterium smegmatis 607 strain in vitro; in short: as §2

| SMILES | Concentration [1] | Concentration [2] | Concentration [3] | Concentration [4] | Concentration [5] |
| --- | --- | --- | --- | --- | --- |
| CCOc1ccc(Nc2cc3nc4ccccc4n(-c4ccc(OCC)cc4)c-3cc2=N)cc1 | 50 µg/mL | 6 µg/mL | 100 µg/mL | – | – |
| CC/N=c1\cc2n(-c3ccc(Cl)cc3)c3ccccc3nc-2cc1Nc1ccc(Cl)cc1 | – | 2 µg/mL | – | 2 µg/mL | 100 µg/mL |
| CCCNCCC/N=c1\cc2n(-c3ccc(Cl)cc3)c3ccccc3nc-2cc1Nc1ccc(Cl)cc1 | – | 0.2 µg/mL | – | 0.2 µg/mL | 2 µg/mL |
| c1ccc(Nc2cc3nc4ccccc4n(-c4ccccc4)c-3c/c2=N\CCN2CCNCC2)cc1 | – | 0.4 µg/mL | – | 0.4 µg/mL | 1 µg/mL |
| Clc1ccc(Nc2cc3nc4ccccc4n(-c4ccc(Cl)cc4)c-3c/c2=N\C2CCCCCC2)cc1 | – | 2 µg/mL | – | 3 µg/mL | 50 µg/mL |
| CC/N=c1\cc2n(-c3ccccc3)c3ccccc3nc-2cc1Nc1ccccc1 | – | 3 µg/mL | – | 3 µg/mL | 20 µg/mL |
